For data set [1], the target named is Vascular endothelial growth factor receptor 3 (Homo sapiens, UniProt P35916). The experiment in a line: Inhibition of Flt4 (unknown origin) after 20 mins by scintillation counting. Put shortly:
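Radiometric filter-plate kinase assay for Flt-1, Flt-4 and PDGFR-α. Buffer: 20 mM Tris-HCl pH 7.4, 3 mM MnCl2, 3 mM MgCl2, 50 μg/mL poly GluTyr, 100 mM NaCl, Na3VO4, DTT, 0.5% BSA. Kinase (55 ng) plus compound in 2% DMSO buffer; reaction started with 4 μM ATP/32P-ATP solution. Ran 20 min at room temperature, stopped with 30% TCA, washed with 15% TCA, scintillation counted.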

Data set [2] addresses Platelet-derived growth factor receptor beta (Homo sapiens, UniProt P09619). The experiment in a line: Inhibition of PDGFR-beta (unknown origin) after 20 mins by scintillation counting.
Data set [3] deals with NIH3T3. Put plainly: Cytotoxicity against mouse NIH/3T3 cells overexpressing Flt-1 (unknown origin) after 48 hrs. The class given is cell-based. The settings on record: nih3t3, 48 h. Put shortly:
(§1)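 MTT viability assay: NIH3T3-Flt-1 or NIH3T3-KDR cells, grown in DMEM with 10% FCS, glutamine and 200 μg/mL G418, were seeded at 3 × 10^3 cells/well with or without test samples and incubated 2 days. MTT was then added for 2 h, formazan dissolved overnight in 10% SDS, and absorbance read at 570 nm.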

For data set [4], the system named is NIH3T3. Put plainly: Cytotoxicity against mouse NIH/3T3 cells overexpressing KDR (unknown origin) after 48 hrs. The settings on record: nih3t3, 48 h. The data set is classed as cell-based. Put shortly:
as §1

Data set [5] has as its target Platelet-derived growth factor receptor alpha (Homo sapiens, UniProt P16234). Put plainly: Inhibition of PDGFR-alpha (unknown origin) after 20 mins by scintillation counting.
Data set [6] addresses T1, Vascular endothelial growth factor receptor 1 (Homo sapiens, UniProt P17948). Put plainly: Inhibition of GST-Flt1 kinase domain (unknown origin) expressed in baculovirus infected Sf9 cells after 20 mins by scintillation counting.
For data set [7], the system named is NIH3T3. The experiment in a line: Cytotoxicity against mouse NIH/3T3 cells overexpressing Flt-1 (unknown origin) at 10 uM after 2 hrs. The class given is cell-based. The settings on record: nih3t3, 2 h.
Data set [8] addresses Vascular endothelial growth factor receptor 2 (Homo sapiens, UniProt P35968).
Data set [9] deals with Epidermal growth factor receptor (Homo sapiens, UniProt P00533). Put plainly: Inhibition of EGFR (unknown origin) after 20 mins by scintillation counting.
For data set [10], the target named is T1, Vascular endothelial growth factor receptor 1. Put plainly: Inhibition of ligand-induced phosphorylation of Flt-1 (unknown origin) overexpressed in NIH-3T3 cells at 10 uM after 2 hrs by immunoblotting. The data set is classed as cell-based. Particulars: NIH3T3. A digest of the protocol:
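Subconfluent NIH3T3-Flt-1 cells were serum-starved 16 h, exposed to samples for 2 h, then stimulated 5 min with 50 ng/mL recombinant human VEGF-A. Cells were lysed in HEPES/Triton buffer containing Na3VO4, PMSF and aprotinin. Lysates were immunoblotted with anti-phosphotyrosine, anti-Flt-1 and anti-actin antibodies.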
On the technique in general: A western blot detects proteins with antibodies after separation by electrophoresis.

The target in data set [11] is Fibroblast growth factor receptor (Homo sapiens, UniProt P22607+P11362+P22455+P21802). Put plainly: Inhibition of FGFR (unknown origin) after 20 mins by scintillation counting. The class given is protein assay.

Among the data in ChEMBL document CHEMBL2331471, “Vegfrecine, an inhibitor of VEGF receptor tyrosine kinases isolated from the culture broth of Streptomyces sp” (J Nat Prod, 2013) are IC50 and Activity values, retold here.

Each structure is given as a SMILES string. Active and inactive are the calls of the source. No cut-off for these calls is given here.

T1 sequence (P17948 whole entry, the tested form may be a part): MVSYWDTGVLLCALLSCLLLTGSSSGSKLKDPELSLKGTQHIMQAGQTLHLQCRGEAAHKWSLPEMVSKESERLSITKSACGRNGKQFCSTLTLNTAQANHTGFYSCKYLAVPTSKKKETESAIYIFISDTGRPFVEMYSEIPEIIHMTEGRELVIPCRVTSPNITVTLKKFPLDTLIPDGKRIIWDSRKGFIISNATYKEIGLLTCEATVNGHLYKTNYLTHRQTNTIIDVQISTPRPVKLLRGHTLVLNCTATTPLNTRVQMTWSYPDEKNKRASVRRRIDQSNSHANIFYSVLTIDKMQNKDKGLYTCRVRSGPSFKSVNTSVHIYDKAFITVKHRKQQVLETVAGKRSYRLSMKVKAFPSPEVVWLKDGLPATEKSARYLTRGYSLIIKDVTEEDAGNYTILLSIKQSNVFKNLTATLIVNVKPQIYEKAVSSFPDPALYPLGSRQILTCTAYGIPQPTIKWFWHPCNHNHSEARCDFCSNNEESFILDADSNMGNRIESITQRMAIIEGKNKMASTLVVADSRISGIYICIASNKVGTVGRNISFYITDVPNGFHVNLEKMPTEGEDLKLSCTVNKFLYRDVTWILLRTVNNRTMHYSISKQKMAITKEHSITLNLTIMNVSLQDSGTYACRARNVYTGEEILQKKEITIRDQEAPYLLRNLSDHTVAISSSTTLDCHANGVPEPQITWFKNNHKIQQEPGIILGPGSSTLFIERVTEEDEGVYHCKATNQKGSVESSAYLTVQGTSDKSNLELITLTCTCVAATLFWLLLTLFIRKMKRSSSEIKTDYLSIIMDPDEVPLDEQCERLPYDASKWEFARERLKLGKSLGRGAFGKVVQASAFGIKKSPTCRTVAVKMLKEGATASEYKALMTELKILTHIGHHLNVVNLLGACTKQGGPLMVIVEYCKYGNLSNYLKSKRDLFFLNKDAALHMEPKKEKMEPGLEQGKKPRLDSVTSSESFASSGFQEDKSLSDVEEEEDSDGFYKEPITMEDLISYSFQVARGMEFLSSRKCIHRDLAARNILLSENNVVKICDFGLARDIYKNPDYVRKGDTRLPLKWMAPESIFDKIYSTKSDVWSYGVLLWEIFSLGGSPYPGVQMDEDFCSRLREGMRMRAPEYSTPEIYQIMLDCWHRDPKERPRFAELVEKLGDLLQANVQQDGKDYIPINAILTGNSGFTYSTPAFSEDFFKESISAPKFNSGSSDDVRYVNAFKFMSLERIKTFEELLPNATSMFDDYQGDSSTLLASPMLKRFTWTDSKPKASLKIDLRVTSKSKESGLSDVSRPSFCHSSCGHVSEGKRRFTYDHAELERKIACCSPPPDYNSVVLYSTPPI
Vascular endothelial growth factor receptor 3, sequence (P35916 whole entry): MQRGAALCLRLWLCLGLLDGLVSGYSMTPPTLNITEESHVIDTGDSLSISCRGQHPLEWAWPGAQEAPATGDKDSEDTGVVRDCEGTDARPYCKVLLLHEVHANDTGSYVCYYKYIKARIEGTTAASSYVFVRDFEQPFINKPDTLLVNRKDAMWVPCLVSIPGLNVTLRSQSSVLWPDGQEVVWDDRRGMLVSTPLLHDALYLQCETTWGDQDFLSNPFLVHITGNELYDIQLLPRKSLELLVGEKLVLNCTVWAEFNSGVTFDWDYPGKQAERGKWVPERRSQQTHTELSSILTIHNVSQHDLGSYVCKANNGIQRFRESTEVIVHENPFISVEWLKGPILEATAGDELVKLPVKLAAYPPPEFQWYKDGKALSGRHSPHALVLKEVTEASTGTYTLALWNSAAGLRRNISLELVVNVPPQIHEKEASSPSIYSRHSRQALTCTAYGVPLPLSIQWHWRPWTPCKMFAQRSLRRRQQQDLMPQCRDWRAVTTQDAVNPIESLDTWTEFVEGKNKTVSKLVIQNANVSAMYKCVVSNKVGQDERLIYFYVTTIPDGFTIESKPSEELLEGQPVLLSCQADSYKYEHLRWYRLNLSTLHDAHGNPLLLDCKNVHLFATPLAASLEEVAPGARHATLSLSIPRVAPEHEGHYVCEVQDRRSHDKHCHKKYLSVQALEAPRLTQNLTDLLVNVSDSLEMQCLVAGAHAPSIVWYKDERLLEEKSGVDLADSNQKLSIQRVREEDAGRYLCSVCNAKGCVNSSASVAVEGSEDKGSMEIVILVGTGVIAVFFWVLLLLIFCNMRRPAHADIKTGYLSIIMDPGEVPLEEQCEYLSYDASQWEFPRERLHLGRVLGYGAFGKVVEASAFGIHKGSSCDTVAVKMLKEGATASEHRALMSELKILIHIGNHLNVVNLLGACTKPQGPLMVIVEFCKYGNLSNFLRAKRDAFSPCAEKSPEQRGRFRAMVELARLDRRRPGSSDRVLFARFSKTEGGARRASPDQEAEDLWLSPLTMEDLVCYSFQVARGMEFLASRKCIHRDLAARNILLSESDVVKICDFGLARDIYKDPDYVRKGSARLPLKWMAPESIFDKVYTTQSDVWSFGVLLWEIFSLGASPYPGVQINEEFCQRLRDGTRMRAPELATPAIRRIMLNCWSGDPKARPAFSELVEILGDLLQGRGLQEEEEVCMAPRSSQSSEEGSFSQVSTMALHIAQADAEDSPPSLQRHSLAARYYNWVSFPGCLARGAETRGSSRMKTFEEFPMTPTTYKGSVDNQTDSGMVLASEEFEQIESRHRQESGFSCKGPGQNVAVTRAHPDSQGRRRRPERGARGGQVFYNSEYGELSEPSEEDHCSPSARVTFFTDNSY
Vascular endothelial growth factor receptor 2, sequence (P35968 whole entry): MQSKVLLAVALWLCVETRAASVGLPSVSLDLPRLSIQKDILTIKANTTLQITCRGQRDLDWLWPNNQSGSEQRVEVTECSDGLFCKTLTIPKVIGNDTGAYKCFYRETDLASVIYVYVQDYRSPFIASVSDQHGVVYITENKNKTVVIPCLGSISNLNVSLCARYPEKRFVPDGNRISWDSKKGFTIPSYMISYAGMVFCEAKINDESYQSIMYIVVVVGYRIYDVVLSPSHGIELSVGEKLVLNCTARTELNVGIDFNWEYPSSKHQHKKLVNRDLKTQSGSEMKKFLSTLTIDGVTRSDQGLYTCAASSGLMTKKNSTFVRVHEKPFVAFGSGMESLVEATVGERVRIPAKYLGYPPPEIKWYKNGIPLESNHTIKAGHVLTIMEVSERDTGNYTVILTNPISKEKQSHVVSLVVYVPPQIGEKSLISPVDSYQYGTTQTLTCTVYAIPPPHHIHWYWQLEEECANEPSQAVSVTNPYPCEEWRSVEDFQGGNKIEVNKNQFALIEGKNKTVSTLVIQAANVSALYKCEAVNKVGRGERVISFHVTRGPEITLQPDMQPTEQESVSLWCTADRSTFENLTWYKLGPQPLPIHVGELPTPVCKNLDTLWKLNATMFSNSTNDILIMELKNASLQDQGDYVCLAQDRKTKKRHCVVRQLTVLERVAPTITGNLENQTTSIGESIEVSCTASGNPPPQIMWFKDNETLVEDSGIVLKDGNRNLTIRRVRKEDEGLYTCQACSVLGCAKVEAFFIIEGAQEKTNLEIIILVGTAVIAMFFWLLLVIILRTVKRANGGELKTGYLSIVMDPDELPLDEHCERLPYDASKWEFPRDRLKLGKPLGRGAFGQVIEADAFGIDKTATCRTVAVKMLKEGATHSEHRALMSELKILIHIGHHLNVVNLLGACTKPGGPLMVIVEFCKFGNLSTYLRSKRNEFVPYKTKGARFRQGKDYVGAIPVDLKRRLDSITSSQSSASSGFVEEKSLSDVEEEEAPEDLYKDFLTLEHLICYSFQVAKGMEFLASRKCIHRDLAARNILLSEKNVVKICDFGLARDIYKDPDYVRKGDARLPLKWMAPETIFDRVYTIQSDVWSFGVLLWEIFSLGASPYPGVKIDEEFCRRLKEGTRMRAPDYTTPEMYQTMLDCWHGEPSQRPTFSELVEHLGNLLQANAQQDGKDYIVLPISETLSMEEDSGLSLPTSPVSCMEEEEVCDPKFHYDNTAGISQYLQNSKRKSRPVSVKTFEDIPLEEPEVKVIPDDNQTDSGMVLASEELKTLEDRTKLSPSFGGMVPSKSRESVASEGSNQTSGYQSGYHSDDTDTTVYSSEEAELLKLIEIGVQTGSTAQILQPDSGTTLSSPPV
Platelet-derived growth factor receptor alpha, sequence (P16234 whole entry, the tested form may be a part): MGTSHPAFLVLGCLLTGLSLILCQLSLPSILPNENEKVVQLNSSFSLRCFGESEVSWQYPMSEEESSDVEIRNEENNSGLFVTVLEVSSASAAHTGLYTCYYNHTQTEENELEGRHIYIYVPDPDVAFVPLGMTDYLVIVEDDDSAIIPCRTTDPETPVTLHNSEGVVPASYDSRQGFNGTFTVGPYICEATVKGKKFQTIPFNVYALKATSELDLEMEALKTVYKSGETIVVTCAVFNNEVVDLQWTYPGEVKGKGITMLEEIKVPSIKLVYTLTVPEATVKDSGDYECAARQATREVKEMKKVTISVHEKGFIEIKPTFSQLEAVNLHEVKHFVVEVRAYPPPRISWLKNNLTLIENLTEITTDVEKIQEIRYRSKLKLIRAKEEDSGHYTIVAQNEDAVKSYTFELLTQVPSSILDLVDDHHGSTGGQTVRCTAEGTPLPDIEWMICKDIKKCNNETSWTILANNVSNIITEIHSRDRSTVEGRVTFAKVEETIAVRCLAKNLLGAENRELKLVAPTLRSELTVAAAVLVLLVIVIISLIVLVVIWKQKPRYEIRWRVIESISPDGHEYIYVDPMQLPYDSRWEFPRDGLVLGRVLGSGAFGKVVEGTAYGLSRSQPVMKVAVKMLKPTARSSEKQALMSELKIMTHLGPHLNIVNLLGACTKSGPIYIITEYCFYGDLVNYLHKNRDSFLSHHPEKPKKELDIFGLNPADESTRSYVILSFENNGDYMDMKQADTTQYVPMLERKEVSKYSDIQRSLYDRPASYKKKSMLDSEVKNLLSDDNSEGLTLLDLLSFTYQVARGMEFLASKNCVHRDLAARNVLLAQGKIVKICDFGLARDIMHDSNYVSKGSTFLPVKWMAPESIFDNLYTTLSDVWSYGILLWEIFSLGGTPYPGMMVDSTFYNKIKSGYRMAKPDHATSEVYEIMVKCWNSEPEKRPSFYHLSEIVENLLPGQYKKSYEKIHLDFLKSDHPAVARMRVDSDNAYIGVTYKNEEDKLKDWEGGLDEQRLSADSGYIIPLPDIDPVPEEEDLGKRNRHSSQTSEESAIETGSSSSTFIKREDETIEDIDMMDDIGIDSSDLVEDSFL

`Cc1cc(C)c(/C=C2\C(=O)Nc3ccccc32)[nH]1` [SEMAXANIB]: the 50% inhibitory concentration (IC50) in data set [1] came to 500 nM.

`NC(=O)C1=C(N)C(=O)C=C(Nc2ccccc2O)C1=O` [VEGFRECINE]: the IC50 was 480 nM in data set [2]; 1.8 nM in data set [1]; 3200 nM in [5]; 18 nM in [6]; 11 nM in [8]; 2600 nM in [9]. For the same compound, the IC50 in data set [11] was determined as 730 nM. Moreover, the Activity in the data set on NIH3T3 [3] is 3 µM; in the data set with NIH3T3 [4], 12 µM; in the data set on NIH3T3 [7], “Non-toxic”. For the same compound, in data set [10], the outcome was Active.

As usually defined, the IC50 is the midpoint of a concentration-inhibition curve. A higher IC50 goes with weaker potency in that assay.
